One experiment deals with Cannabinoid receptor 1 (Mus musculus, UniProt P47746). Nature of the experiment: Displacement of [3H]CP-55940 from CB1 receptor in mouse brain. The class given is tissue-based. (In a radioligand displacement assay an active substance lowers the binding of a labelled ligand.)
A further experiment has as its target T1, Monoglyceride lipase (Mus musculus, UniProt O35678).
T1 sequence (O35678 whole entry): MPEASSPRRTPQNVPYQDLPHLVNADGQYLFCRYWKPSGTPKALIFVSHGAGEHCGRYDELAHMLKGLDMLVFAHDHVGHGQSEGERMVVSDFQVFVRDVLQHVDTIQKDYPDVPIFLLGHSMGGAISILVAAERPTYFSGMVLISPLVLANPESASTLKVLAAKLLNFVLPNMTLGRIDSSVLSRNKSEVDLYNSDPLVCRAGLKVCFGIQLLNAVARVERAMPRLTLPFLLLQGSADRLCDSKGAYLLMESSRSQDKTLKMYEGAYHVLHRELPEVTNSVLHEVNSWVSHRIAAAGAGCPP
As to the kind of experiment: Inhibition of MAGL-mediated 2-arachidonoylglycerol hydrolysis in mouse brain. The class given is tissue-based.

Experiment [1] concerns the target T2, Fatty-acid amide hydrolase 1 (Mus musculus, UniProt O08914).
T2 sequence (O08914 whole entry): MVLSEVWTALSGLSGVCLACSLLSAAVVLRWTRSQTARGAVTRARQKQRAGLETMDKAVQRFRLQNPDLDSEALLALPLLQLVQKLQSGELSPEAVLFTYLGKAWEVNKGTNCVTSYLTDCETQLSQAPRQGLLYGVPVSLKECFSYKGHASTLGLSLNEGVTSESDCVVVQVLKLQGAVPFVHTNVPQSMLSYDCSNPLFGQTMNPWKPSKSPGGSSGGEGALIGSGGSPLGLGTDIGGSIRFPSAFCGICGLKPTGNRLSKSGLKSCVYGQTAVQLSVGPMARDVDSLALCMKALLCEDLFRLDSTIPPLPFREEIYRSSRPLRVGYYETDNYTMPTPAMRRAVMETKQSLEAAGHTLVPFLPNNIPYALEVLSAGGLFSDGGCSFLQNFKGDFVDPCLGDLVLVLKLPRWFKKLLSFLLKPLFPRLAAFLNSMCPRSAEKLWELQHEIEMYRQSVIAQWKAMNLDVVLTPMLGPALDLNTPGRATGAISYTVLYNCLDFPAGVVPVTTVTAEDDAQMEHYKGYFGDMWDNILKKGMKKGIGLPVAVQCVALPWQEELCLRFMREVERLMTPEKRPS
Nature of the experiment: Inhibition of FAAH-mediated [3H]anandamide hydrolysis in mouse brain. The class given is tissue-based.

Experiment [2] has as its system Mus musculus. Nature of the experiment: Increase in Swiss-Webster mouse brain 2-arachidonoylglycerol level at 10 mg/kg, ip. The class given is functional, organism-based. The arrangement: dose 10 mg/kg. In outline: (§1)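 Mice received single intraperitoneal doses (10 or 100 mg/kg). Brain levels of 2-AG and arachidonic acid were then measured. Values are mean ± S.D., n=3 mice per treatment group.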

Experiment [3] relates to Mus musculus. Nature of the experiment: Modulation of cataleptic behavior in Swiss-Webster mouse assessed as >10 sec latency along with flattened posture and open eyes at 10 mg/kg, ip by bar test. The class given is functional, organism-based. Further details: dose 10 mg/kg. The method in brief: (§2)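 Mice were given an intraperitoneal dose of 10 or 100 mg/kg and scored for catalepsy by bar test. A cannabinoid response was a latency >10 s, plus a qualitatively flattened posture and remaining motionless with eyes open. n=3 mice per treatment group, mean ± S.D.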

Experiment [4] relates to Mus musculus. As to the kind of experiment: Decrease in Swiss-Webster mouse brain arachidonic acid level at 100 mg/kg, ip. The class given is functional, organism-based. The arrangement: dose 100 mg/kg. The method in brief: as §1
The test system of experiment [5] is Mus musculus. As to the kind of experiment: Increase in Swiss-Webster mouse brain 2-arachidonoylglycerol level at 100 mg/kg, ip. The class given is functional, organism-based. The arrangement: dose 100 mg/kg. In outline: as §1
Experiment [6] has as its system Mus musculus. As to the kind of experiment: Modulation of cataleptic behavior in Swiss-Webster mouse assessed as >10 sec latency along with flattened posture at 100 mg/kg, ip by bar test. The class given is functional, organism-based. The arrangement: dose 100 mg/kg. The method in brief:
as §2

Experiment [7] deals with Mus musculus. Nature of the experiment: Decrease in Swiss-Webster mouse brain arachidonic acid level at 10 mg/kg, ip. The class given is functional, organism-based. The arrangement: dose 10 mg/kg. In outline: as §1
Experiment [8] addresses Cannabinoid receptor 1 (Mus musculus) (UniProt P47746). As to the kind of experiment: Displacement of [3H]CP-55940 from CB1 receptor in mouse brain at 100 nM. The class given is tissue-based.
Experiment [9] shares this target. Nature of the experiment: Displacement of [3H]CP-55940 from mouse CB1 receptor expressed in HEK293 cells up to 100,000 nM. The class given is cell-based.

SMILES strings stand for the structures. Calls of active or inactive are those of the source. The calls are words filed in the database; no cut-off is given here.

Cannabinoid receptor 1, sequence (P47746 whole entry): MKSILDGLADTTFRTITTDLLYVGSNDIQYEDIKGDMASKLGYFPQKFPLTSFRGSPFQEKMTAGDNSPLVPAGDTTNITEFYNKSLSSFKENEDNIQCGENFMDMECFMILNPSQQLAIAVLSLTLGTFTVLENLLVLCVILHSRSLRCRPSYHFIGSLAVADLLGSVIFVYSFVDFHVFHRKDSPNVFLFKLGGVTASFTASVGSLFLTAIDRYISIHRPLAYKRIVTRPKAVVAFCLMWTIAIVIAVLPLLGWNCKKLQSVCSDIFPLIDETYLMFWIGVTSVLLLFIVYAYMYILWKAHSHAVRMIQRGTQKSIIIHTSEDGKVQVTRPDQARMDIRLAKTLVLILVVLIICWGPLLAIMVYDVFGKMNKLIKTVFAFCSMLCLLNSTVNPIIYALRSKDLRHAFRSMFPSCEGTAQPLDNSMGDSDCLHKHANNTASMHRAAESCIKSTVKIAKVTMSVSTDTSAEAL
Cannabinoid receptor 1 (Mus musculus), sequence (P47746 whole entry): as above

As to `CCCCCCCCCCCCP(=O)(Oc1ccc([N+](=O)[O-])cc1)OC(C)C` (stereo not drawn), the IC50 (usually the concentration needed to halve the response being measured) on Cannabinoid receptor 1 was 12 nM; at Monoglyceride lipase, 0.28 nM; in [1], 3 nM.

Take `CCCCCCCCS(=O)(=O)F`: the result in the experiment on Mus musculus [2], in the experiment with Mus musculus [3], with Mus musculus [4], with Mus musculus [5], with Mus musculus [6] and with Mus musculus [7] was Active. The IC50 against Monoglyceride lipase is 140 nM; in [1], 1.9 nM.

For the compound `CCCCCCCCCSP1(=O)OCc2ccccc2O1` (stereo not drawn), the IC50 against Monoglyceride lipase was 0.31 nM; in [1] it was 0.15 nM.

Take `CCCCCCCCCCCCS(=O)(=O)F` [DODECANESULFONYL FLUORIDE]: the outcome with Mus musculus [2], in the experiment with Mus musculus [3], in the experiment with Mus musculus [4], with Mus musculus [5], in the experiment with Mus musculus [6] and with Mus musculus [7] was Active. The same compound showed an IC50 against Monoglyceride lipase of 200 nM.

In the case of `CCCCCCCCCCCCP(=O)(OCC)Oc1ccc(C#N)cc1` (stereo not drawn), the figures for the IC50 (at Cannabinoid receptor 1; on Monoglyceride lipase; in experiment [1]) were 4 nM, 0.07 nM and 12 nM, respectively. Besides, the result with Mus musculus [2], in the experiment on Mus musculus [3], in the experiment on Mus musculus [4], in the experiment on Mus musculus [5], in the experiment on Mus musculus [6] and in the experiment with Mus musculus [7] was Active.

Regarding `CCOP(=O)(OCC)Oc1ccc([N+](=O)[O-])cc1` [PARAOXON], the IC50 on Cannabinoid receptor 1 is 1200 nM; at Monoglyceride lipase, 2300 nM; in experiment [1] it was 540 nM.

`CCCCCCCCCCCCP(=O)(OCC)Oc1nc(Cl)c(Cl)cc1Cl` (stereo not drawn): the IC50 stood at 14 nM at Cannabinoid receptor 1, 0.14 nM against Monoglyceride lipase and 42 nM in experiment [1]. The outcome in the experiment on Mus musculus [2], in the experiment with Mus musculus [3], in the experiment on Mus musculus [4], in the experiment on Mus musculus [5], with Mus musculus [6] and in the experiment on Mus musculus [7] was inactive.

In [8], `CCOP(=O)(OCC)Oc1nc(Cl)c(Cl)cc1Cl` displayed a Bmax of 0.17 pmol/mg. In addition, the outcome in experiment [9] was inactive.
